Source: PubChem BioAssay (several laboratories)
Only some compounds are listed: those with a hit (about 3.9% of all), similar ones and a draw of the others.
TMEM16A inh – mouse TMEM16A channel inhibition, primary screen | actives 1.2% (n = 310,000) | HEK293 TMEM16A/YFP iodide influx fluorescence, ionomycin | AID 588511 | Q8BHY3 | normalized B-score (activity score, 25-100; higher = stronger inhibition) at 10 µM;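 active means ratio plate-corrected score three or more library SD toward inhibition, starting fluorescence score within five deviations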;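 further: score derived from kinetic fluorescence span divided by baseline fluorescence per well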
Target sequence (Q8BHY3 whole entry, looked up): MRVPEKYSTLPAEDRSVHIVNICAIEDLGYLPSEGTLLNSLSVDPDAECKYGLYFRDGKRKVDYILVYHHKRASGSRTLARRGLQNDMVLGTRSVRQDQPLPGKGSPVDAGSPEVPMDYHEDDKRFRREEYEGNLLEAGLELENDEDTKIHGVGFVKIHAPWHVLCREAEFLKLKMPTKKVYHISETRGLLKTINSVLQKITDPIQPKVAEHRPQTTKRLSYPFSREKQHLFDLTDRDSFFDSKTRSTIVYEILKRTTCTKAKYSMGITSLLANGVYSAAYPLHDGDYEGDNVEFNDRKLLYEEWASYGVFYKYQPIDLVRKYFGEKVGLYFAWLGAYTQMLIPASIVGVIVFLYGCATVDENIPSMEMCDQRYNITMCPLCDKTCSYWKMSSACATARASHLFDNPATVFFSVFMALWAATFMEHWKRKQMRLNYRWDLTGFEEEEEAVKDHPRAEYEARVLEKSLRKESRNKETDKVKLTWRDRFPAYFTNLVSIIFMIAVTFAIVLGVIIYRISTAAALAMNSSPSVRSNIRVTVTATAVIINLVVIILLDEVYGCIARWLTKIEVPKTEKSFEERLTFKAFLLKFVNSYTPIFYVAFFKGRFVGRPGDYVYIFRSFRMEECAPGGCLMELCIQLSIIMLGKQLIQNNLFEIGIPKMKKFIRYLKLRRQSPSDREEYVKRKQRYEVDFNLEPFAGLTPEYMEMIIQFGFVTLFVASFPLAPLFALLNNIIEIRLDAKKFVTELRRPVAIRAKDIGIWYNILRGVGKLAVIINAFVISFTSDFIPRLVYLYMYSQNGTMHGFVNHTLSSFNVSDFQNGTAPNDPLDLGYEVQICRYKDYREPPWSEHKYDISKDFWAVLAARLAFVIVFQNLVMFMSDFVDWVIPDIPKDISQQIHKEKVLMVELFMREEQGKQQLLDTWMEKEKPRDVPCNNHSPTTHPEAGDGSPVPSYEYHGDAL
TAAR1 antagonist – antagonists of human TAAR1; inhibition, % at 3 µM; CHO RD-HGA16 TAAR1, Fluo-8 calcium fluorescence, antagonist; actives 1.5% (n = 360,000); Q96RJ0;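 active means inhibition above a per-plate cutoff, the mean inhibition of test compounds on that plate plus 3 SD, cut at about 49% in these data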
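Test system – hTAAR1-expressing CHO RD-HGA16 cells, Gα16-coupled · Also added – β-PEA at EC80 concentration, post-compound challenge · Compound – 3 µM, single point · Incubation – dye loading 75 min at 37 °C, then 30 min room temperature · Measured by – Fluo-8 intracellular calcium dye fluorescence, real-time kinetic reads · Benchmarks – vehicle and agonist controls · Replicates – singlicate, one well per test compound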
CRFBP-R2 block – CRF-BP/CRF-R2 complex antagonism; HEK293 CRF-R2/CRF-BP, CRF-induced calcium fluorescence; inhibition, % at 11.8 µM; actives 0.59% (n = 350,000); AID 588475;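 active means inhibition of the ligand-induced calcium signal above about 50% at the single tested concentration, limit read from the data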
TMEM16A act – activates or potentiates the mouse TMEM16A chloride channel. AID 623877. B-score at 10 µM. actives 0.3% (n = 340,000). HEK293 TMEM16A/YFP-H148Q/I152L, iodide quench fluorescence; stronger effect = lower value. Q8BHY3;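 active means fluorescence-ratio B-score plate-corrected deviation score at least 3 library SD below zero, with starting fluorescence score within 5 deviations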;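 further: channel opened by trigger with iodide after compound preincubation; score built on the fluorescence ratio of max minus min over baseline; more negative score means more quench and so TMEM16A activation or potentiation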
TAAR1 agonist – human TAAR1 agonism; Q96RJ0; CHO RD-HGA16 TAAR1, Fluo-8 calcium fluorescence; vehicle wells 0%, saturating PEA agonist 100%; activation, % at 3 µM; actives 0.99% (n = 360,000); AID 624467;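 active means activation above the mean activation of all test compounds in the run plus 3 SD, cut at about 38% in these data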
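Repeats: no replicates (n 1) | Material: CHO-derived RD-HGA16 cells with stable Gα16 and human TAAR1 | Technique: Kinetic Fluo-8 calcium fluorescence | Schedule: 17-24 h seeding, 75 min 37 °C dye, 30 min RT | Evaluation: % activation from peak over basal fluorescence ratio, DMSO-to-PEA scaled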
CRFBP-R2 agonist – agonists of human CRF-binding protein/CRF-R2 receptor complex. HEK293 CRF-R2/CRF-BP, calcium dye fluorescence (FLIPR); percent of saturating CRF peptide response. activation, % at 13.2 µM. actives 0.46% (n = 350,000);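 active means activation of at least 50%, plus an integration ratio under a set limit after plate pattern correction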
Numbers stand for hits; 0 = inactive; - = no result shown.

SMILES	TMEM16A inh	TAAR1 antagonist	CRFBP-R2 block	TMEM16A act	TAAR1 agonist	CRFBP-R2 agonist
Cc1cc(C(=O)COC(=O)c2ccccc2O)c(C)n1CC1CCCO1 (stereo not given)	-	0	0	0	0	0
O=C1CC2CS(=O)(=O)CC2N1c1ccc(Oc2ccccc2)cc1 (stereo not given)	0	0	121.3	0	0	0
CCc1ccc(NC(=O)C2CCN(S(=O)(=O)c3ccc4c(c3)CC(C)N4C(C)=O)CC2)cc1 (stereo not given)	0	50.2	0	0	0	0
Cc1csc(NC(=O)Cc2ccc(Br)cc2)n1	0	0	63	0	0	0
[O-][n+]1c2c(c3c4non(O)c4ccc31)CCCC2	100	0	53	0	0	85
Clc1ccc(-c2nnc3sc(-c4ccc(Br)o4)nn23)cc1	0	0	0	0	0	53
CCOc1ccc(S(=O)(=O)Nc2cccnc2)cc1	0	0	52.9	0	0	0
COc1ccc(-c2nnc(Nc3ccc(S(=O)(=O)Nc4nccs4)cc3)c3ccccc23)cc1	-	0	60.5	0	0	0
O=C(COC(=O)CNC(=O)c1ccc(Cl)cc1)Nc1ncc(C(F)(F)F)cc1Cl	0	0	0	0	0	0
COc1cc(/C=N/NC(=O)c2cccnc2)ccc1OC(=O)c1cc(OC)c(OC)c(OC)c1	0	0	0	0	0	0
O=C(Nc1nnc(-c2cccs2)o1)c1cccc(Oc2ccccc2)c1	25	0	0	0	0	0
O=C(COC(=O)c1c[nH]c2ccccc12)Nc1ccc([N+](=O)[O-])cc1	-	0	0	0	0	0
O=C(Nc1cc(C(F)(F)F)ccc1Cl)C(Sc1n[nH]c(=O)[nH]c1=O)c1ccccc1 (stereo not given)	0	0	0	0	0	0
N#C/C(=C(/O)COc1ccc(Cl)cc1)c1nc2ccccc2s1	100	0	72	0	0	70
O=C(NCCc1ccccc1)c1cccc2c1C(=O)N(C1CCCCC1)C2	0	0	0	0	0	0
CCC(=O)N/N=C/c1ccc(-c2ccc([N+](=O)[O-])cc2)o1	0	0	0	0	0	0
COc1cccc(CNC(=O)CSCc2cnn(-c3ccccc3)c2-n2cccc2)c1OC	100	0	0	0	0	0
O=C(CCN1C(=O)/C(=C\c2ccccc2)SC1=S)NNC(=O)c1cccnc1	0	53.8	0	0	0	0
CCCCCCCNC(=O)c1ccc(N2CCC3(CC2)OCCO3)c([N+](=O)[O-])c1	100	0	0	0	0	0
Cc1cccc(C)c1NC(=O)C(c1ccnc2ccccc12)n1c(=O)c(-c2ccco2)nc2ccccc21 (stereo not given)	-	0	-	-	0	-
NC(=O)CSc1nnnn1-c1ccc2c(c1)OCCO2	0	0	81	0	0	0
COCCCNCCCCOc1ccc(Br)cc1C	0	0	0	0	41	0
CCOc1ccccc1NC(=O)CSc1nc(=O)n(CCCN2CCOCC2)c2c1CCCC2	0	0	0	0	0	0
CC(C)N1CC(C(=O)Nc2ccc(Br)c(Cl)c2)CC1=O (stereo not given)	0	0	60.3	0	0	0
CCOC(=O)c1cccc(NC(=O)C2CCCN(c3nnc(N4CCCC4=O)s3)C2)c1 (stereo not given)	0	0	0	0	0	0
SMILES	TMEM16A inh	TAAR1 antagonist	CRFBP-R2 block	TMEM16A act	TAAR1 agonist	CRFBP-R2 agonist
CC(C)Oc1cccc(-c2cc(C(=O)N3CCN(c4ncccn4)CC3)c3ccccc3n2)c1	0	52	-	0	0	-
COc1ccc(CN2C(=O)[C@H]3Cc4c([nH]c5ccccc45)C(C)(C)N3C2=O)cc1	25	56.0	0	0	0	0
CC(=O)c1sc(N/N=C\c2ccccc2O)nc1C	0	0	0	0	42	0
CN(C)CCCN1C(=O)c2cccc3c(Br)ccc(c23)C1=O	0	0	0	0	0	0
CN(CCOc1ccc(Cl)cc1)C(=O)C1CCN(C(=O)c2ccc(Cl)cc2)CC1	0	0	120	0	0	0
O=C(Nc1nc(-c2cccs2)cs1)c1ccc(Cl)cc1	0	0	0	0	0	0
COC(=O)c1ccc(CSc2nc3ccccc3[nH]2)o1	0	0	0	0	0	0
NC(=N\N=Cc1ccccc1)/C(N)=N/N=Cc1ccccc1	-	0	0	-	0	0
O=C(NCC(O)c1ccc([N+](=O)[O-])cc1)C1=COCCO1 (stereo not given)	-	0	0	0	0	0
O=C(CSc1nnc(CNC(=O)c2c(F)cccc2F)o1)NCc1ccco1	0	-	0	0	-	0
COc1ccc(CCCc2nnc(SCC(=O)Nc3ncc(C)s3)o2)cc1	0	0	0	0	0	0
CC(NC(=O)c1cc2ccccc2oc1=O)c1ccccc1 (stereo not given)	0	0	0	0	0	0
O=C(Nc1ccc(N2CCCCCC2)cc1)c1ccccc1Cl	0	0	81	0	0	0
CC(C)(C)c1ccccc1OCC(=O)Nc1ccccc1C(=O)NCc1cccnc1	0	58	0	0	0	0
COc1cc(/C=N/N=C(N)N)ccc1OCc1ccc(Cl)cc1	100	0	0	0	0	0
CCCCCn1nc(C)c(/C=N/NC(=O)c2ccoc2C)c1C	0	0	0	0	0	0
Cc1ccc(C(=O)COC(=O)CCN2C(=O)C3C4C=CC(C5CC45)C3C2=O)cc1 (stereo not given)	0	0	91	0	0	0
O=C(NNC(=S)NC(=O)c1ccccc1[N+](=O)[O-])c1ccccc1[N+](=O)[O-]	0	0	0	0	0	0
O=c1c2ccccc2nc(/C=C/c2cccnc2)n1Cc1ccccc1	-	0	0	0	0	0
CN(C(=O)c1ccccc1C(=O)OCC(=O)c1ccc(F)c(F)c1)C1CCCCC1	-	0	0	0	0	0
CC1CC(C)CN(C(=O)CSc2nc(Cc3cccs3)nc3ccccc23)C1 (stereo not given)	0	49.6	153.5	0	0	0
CCOc1ccc(NC(=O)c2ccccc2NS(=O)(=O)c2ccc(F)cc2)c([N+](=O)[O-])c1	25	0	0	0	0	0
O=C(Cn1sc2ccccc2c1=O)Nc1ccc(Br)cc1	-	0	0	-	39	0
O=C(CN1C(=O)NC2NC(=O)NC21)N/N=C/c1ccc(F)cc1 (stereo not given)	0	0	0	-7.5	0	0
COc1ccc(CNC(=O)C2CCN(C(=O)c3ccc(F)cc3)CC2)cc1OC	-	0	0	0	0	0
